From ChEMBL document CHEMBL3232847, “Discovery of 6-phenylpyrimido[4,5-b][1,4]oxazines as potent and selective acyl CoA:diacylglycerol acyltransferase 1 (DGAT1) inhibitors with in vivo efficacy in rodents” (J Med Chem, 2014)
Values belong to the compound of their own block, whether it stands above or below them. Calls of active or inactive are those of the source. The calls are words filed in the database; no cut-off is given here.

Legend:
[1] = Oral Bioavailability in CD1 mouse at 0.3 mg/kg; type: ADME, organism-based; conditions: in vivo
[2] = target: T1, Sterol O-acyltransferase 1 (Homo sapiens, UniProt P35610); experiment: Inhibition of human full-length flag-tagged ACAT1 expressed in baculovirus infected insect cells using [14C]palmitoyl CoA as substrate after 10 mins by scintillation counting
T1 sequence (P35610 whole entry): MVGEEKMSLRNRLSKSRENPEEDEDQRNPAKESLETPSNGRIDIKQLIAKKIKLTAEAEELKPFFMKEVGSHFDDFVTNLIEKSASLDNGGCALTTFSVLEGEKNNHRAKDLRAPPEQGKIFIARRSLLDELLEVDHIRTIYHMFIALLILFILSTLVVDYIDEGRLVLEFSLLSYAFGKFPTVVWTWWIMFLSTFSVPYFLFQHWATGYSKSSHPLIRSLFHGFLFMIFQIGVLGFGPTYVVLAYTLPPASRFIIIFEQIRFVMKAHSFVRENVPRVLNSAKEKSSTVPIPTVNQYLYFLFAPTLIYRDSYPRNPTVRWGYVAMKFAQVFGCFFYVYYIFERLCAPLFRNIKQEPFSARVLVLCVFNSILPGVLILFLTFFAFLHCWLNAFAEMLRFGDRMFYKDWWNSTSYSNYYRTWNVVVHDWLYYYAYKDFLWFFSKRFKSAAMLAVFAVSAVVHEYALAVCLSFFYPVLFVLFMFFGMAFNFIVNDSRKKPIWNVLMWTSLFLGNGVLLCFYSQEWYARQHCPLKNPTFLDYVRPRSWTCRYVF

[3] = Inhibition of rat small intestine microsomal MGAT by TLC technique in presence of monoacylglycerol and [14C] palmitoyl CoA; type: microsomes
[4] = target: T2, Sterol O-acyltransferase 2 (Homo sapiens, UniProt O75908); experiment: Inhibition of human full-length flag-tagged ACAT2 expressed in baculovirus infected insect cells using [14C]palmitoyl CoA as substrate after 10 mins by scintillation counting
T2 sequence (O75908 whole entry): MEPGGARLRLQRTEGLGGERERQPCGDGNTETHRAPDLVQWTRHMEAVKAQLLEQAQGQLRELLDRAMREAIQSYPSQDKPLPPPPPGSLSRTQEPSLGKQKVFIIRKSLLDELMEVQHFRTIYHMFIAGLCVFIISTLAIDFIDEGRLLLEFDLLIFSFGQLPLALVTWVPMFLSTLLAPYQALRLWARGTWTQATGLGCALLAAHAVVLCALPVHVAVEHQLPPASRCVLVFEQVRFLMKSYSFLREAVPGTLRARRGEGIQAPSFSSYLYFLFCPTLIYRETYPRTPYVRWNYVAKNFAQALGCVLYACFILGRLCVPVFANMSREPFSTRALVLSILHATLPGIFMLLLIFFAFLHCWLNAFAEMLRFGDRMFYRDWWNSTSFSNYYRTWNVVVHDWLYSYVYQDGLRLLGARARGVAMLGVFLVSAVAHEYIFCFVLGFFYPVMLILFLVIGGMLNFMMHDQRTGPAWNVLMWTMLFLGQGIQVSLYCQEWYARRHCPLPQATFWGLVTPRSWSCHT

[5] = target: T3, Voltage-gated inwardly rectifying potassium channel KCNH2 (Homo sapiens, UniProt Q12809); experiment: Inhibition of human ERG up to 5 uM by patch clamp assay
[6] = Half life in Sprague-Dawley rat at 0.7 mg/kg, iv; type: ADME, organism-based; design: dose 0.7 mg/kg, route intravenous; conditions: in vivo
[7] = AUC in Sprague-Dawley rat at 5 mg/kg, po; type: ADME, organism-based; design: dose 5 mg/kg, route oral; conditions: plasma
[8] = Volume of distribution at steady state in beagle dog at 0.2 mg/kg, iv; type: ADME, organism-based, Canis lupus familiaris; design: dose 0.2 mg/kg, route intravenous; conditions: in vivo, read-out: Vdss
[9] = Half life in beagle dog at 0.2 mg/kg, iv; type: ADME, organism-based, Canis lupus familiaris; design: dose 0.2 mg/kg, route intravenous; conditions: in vivo
[10] = AUC in beagle dog at 2 mg/kg, po; type: ADME, organism-based, Canis lupus familiaris; design: dose 2 mg/kg, route oral; conditions: plasma
[11] = Clearance in cynomolgus monkey at 0.5 mg/kg, iv; type: ADME, organism-based, Macaca fascicularis; design: dose 0.5 mg/kg, route intravenous; conditions: in vivo
[12] = Half life in cynomolgus monkey at 0.5 mg/kg, iv; type: ADME, organism-based, Macaca fascicularis; design: dose 0.5 mg/kg, route intravenous; conditions: in vivo
[13] = AUC in cynomolgus monkey at 5 mg/kg, po; type: ADME, organism-based, Macaca fascicularis; design: dose 5 mg/kg, route oral; conditions: plasma
[14] = test system: Rattus norvegicus; experiment: Toxicity in Sprague-Dawley rat assessed as change in clinical parameters at 10 mg/kg, po qd by 14-day multiple-dose toxicity study; type: organism-based; design: dose 10 mg/kg, route oral; conditions: in vivo
In short: (§1)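 Sprague−Dawley rats were dosed po once daily for 14 days. Clinical and histopathological findings were assessed, and plasma AUC was recorded for each dose.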

[15] = AUC in Sprague-Dawley rat at 30 mg/kg, po qd; type: ADME, organism-based; design: dose 30 mg/kg, route oral; conditions: plasma
In short: (§2)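 Sprague-Dawley rats dosed orally once daily for 14 days in a multiple-dose toxicity study at 10, 30 or 100 mg/kg. Plasma exposure was reported as AUC, and clinical and histopathological findings were recorded.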

[16] = AUC in Sprague-Dawley rat at 100 mg/kg, po qd; type: ADME, organism-based; design: dose 100 mg/kg, route oral; conditions: plasma; in short: as §2
[17] = test system: Cynomolgus monkey; experiment: Toxicity in cynomolgus monkey assessed as elevation of AST level at 10 to 30 mg/kg/day, po qd by 21-day multiple-dose toxicity study relative to control; type: organism-based, Macaca fascicularis; design: route oral; conditions: in vivo
In short: (§3)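 Cynomolgus monkeys were dosed po once daily at 10 and 30 mg/kg for 21 days. ALT and AST levels, QTc intervals, and clinical and histopathological findings were assessed, and plasma AUC was recorded for each dose.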

[18] = test system: Cynomolgus monkey; experiment: Toxicity in cynomolgus monkey assessed as elevation of prolongation of QTc interval at 10 to 30 mg/kg/day, po qd by 21-day multiple-dose toxicity study relative to control; type: organism-based, Macaca fascicularis; design: route oral; conditions: in vivo; in short: as §3
[19] = AUC in cynomolgus monkey at 10 mg/kg/day, po qd; type: ADME, organism-based, Macaca fascicularis; design: route oral; conditions: plasma
In short: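 Cynomolgus monkeys dosed orally once daily at 10 or 30 mg/kg for 21 days in a multiple-dose toxicity study. Plasma AUC was reported, with ALT/AST levels, QTc intervals and clinical and histopathological findings monitored.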

[20] = Oral bioavailability in Sprague-Dawley rat at 2 mg/kg; type: ADME, organism-based; conditions: in vivo
[21] = AUC in beagle dog at 5 mg/kg, po; type: ADME, organism-based, Canis lupus familiaris; design: dose 5 mg/kg, route oral; conditions: plasma
[22] = Oral bioavailability in beagle dog at 5 mg/kg; type: ADME, organism-based, Canis lupus familiaris; conditions: in vivo
[23] = test system: Rattus norvegicus; experiment: Reduction in plasma triglyceride level in Sprague-Dawley rat at 1 mg/kg, po treated 30 mins prior to olive oil administration measured 3 hrs post olive oil administration relative to vehicle-treated control; type: functional; design: scale not given: the % may be the effect or the level left
In short: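 Animals received vehicle or compound by oral gavage, then olive oil (5 mL/kg) by oral gavage 30 min later. Plasma triglycerides were measured before dosing and 3 h after the oil. The read-out was the change in TG from pre-dose, compared with vehicle-treated animals.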

[24] = target: T3, Voltage-gated inwardly rectifying potassium channel KCNH2; experiment: Inhibition of human ERG by patch clamp assay
[25] = test system: Rattus norvegicus; experiment: Toxicity in Sprague-Dawley rat assessed as change in histopathological parameters at 30 mg/kg, po by 14-day multiple-dose toxicity study; type: organism-based; design: dose 30 mg/kg, route oral; conditions: in vivo; in short: as §1
[26] = AUC in Sprague-Dawley rat at 100 mg/kg, po; type: ADME, organism-based; design: dose 100 mg/kg, route oral; conditions: plasma
[27] = Drug metabolism in cynomolgus monkey liver S9 fraction assessed as 2-hydroxy compound formation by MS/MS analysis; type: ADME, subcellular, Macaca fascicularis
[28] = target: T4, Sterol O-acyltransferase 2 (Homo sapiens) (UniProt O75908); experiment: Inhibition of human full-length flag-tagged ACAT2 expressed in baculovirus infected insect cells using [14C]palmitoyl CoA as substrate up to 10 uM after 10 mins by scintillation counting
T4 sequence (whole entry): T2 sequence (O75908 whole entry)

[29] = species: Mus musculus; experiment: Inhibition of mouse liver microsomal GPAT up to 10 uM by TLC technique in presence of glycerol-3-phosphate and [14C] palmitoyl CoA

T3 sequence (Q12809 whole entry): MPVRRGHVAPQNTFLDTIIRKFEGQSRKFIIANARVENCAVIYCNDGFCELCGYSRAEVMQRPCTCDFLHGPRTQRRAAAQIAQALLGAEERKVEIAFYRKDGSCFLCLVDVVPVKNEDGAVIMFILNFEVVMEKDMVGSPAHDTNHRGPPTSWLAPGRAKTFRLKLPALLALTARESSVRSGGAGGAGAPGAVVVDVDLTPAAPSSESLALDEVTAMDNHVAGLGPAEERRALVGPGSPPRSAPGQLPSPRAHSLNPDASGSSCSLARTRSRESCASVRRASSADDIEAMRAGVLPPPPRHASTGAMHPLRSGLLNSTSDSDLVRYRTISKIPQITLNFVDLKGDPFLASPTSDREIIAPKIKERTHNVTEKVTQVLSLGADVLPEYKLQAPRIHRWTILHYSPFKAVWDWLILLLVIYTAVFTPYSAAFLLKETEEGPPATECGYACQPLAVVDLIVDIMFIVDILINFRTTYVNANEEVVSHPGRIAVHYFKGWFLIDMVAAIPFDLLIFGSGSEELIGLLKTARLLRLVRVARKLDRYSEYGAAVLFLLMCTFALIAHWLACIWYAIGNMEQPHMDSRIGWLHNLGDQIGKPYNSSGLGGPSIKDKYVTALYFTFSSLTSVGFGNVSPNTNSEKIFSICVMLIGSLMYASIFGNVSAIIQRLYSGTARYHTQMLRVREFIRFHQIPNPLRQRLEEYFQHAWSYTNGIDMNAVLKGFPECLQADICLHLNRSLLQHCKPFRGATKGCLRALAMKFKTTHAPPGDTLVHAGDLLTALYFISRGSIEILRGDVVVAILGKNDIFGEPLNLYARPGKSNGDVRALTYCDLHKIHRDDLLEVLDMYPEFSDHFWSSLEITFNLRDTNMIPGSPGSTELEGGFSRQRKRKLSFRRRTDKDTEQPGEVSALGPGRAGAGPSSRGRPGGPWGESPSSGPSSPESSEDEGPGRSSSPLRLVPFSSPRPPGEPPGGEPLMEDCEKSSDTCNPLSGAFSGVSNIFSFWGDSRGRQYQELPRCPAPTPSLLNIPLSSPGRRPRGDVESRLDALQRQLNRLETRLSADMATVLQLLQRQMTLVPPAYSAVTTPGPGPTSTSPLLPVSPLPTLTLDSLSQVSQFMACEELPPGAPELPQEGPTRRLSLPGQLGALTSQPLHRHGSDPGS

bioavailability [1]: 77% | IC50 [2]: > 10 µM | IC50 [3]: > 10 µM | IC50 [4]: > 10 µM | half-life [6]: 3.7 h | AUC [7]: 22900 ng·h/mL | Vd [8]: 0.21 L/kg | half-life [9]: 1.1 h | AUC [10]: 3180 ng·h/mL | clearance [11]: 0.333 mL/min/kg | half-life [12]: 15.4 h | AUC [13]: 252000 ng·h/mL | AUC [15]: 78 µM·h | AUC [16]: 677 µM·h | AUC [19]: 607 µM·h
Compound: CC1(C)Oc2nc(C(F)(F)F)nc(N)c2N=C1c1ccc2c(c1)CC[C@]21CC[C@@H](CC(=O)O)CC1
inhibition (INH) [5]: Not Active | Activity [14]: Non-toxic | Activity [17]: Non-toxic | Activity [18]: Non-toxic

bioavailability [20]: 30% | AUC [21]: 4720 ng·h/mL | bioavailability [22]: 64% | AUC [26]: 3750 µM·h | Drug metabolism [27]: metabolite_detected | inhibition [28]: inactive | inhibition [29]: inactive
Compound: CC1(C)Oc2ncnc(N)c2N=C1c1ccc([C@H]2CC[C@H](CC(=O)O)CC2)cc1
Activity [23]: 110% | IC50 [24]: > 10 µM | Activity [25]: Non-toxic
